Reference: ChEMBL document CHEMBL1149140, “Orally bioavailable competitive CCR5 antagonists” (J Med Chem, 2004)
One block for each compound: values may come before it.

Experiments:
[1] = molecular target: T1, C-C chemokine receptor type 5 (Homo sapiens, UniProt P51681); experiment: Antagonistic activity against human C-C chemokine receptor type 5.; assay type: functional
Summary of the method: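 SPA radioligand binding using membranes from CHO cells transfected with human or cynomolgus CCR5. Buffer was 50 mM HEPES, 6 mM CaCl2, 12 mM MgCl2, 100 mM NaCl and 0.5% BSA. Incubated 2 h shaking at room temperature. Nonspecific binding defined with 100 nM unlabeled MIP-1α. IC50 reported.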

[2] = molecular target: T1, C-C chemokine receptor type 5; experiment: Rises in intracellular [Ca2+] levels by using [Ca2+] sensitive Fluo4 dye in C-C chemokine receptor type 5-transfected CHO cells.; assay type: functional, cell-based
Summary of the method: (§1)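 CCR5-transfected CHO cells were loaded with 4 µM Fluo4 for 1 h at 37 °C (HBSS, 20 mM HEPES pH 7.4, 0.1% BSA, 2.5 mM probenecid), then washed. Compound preincubated 2 h at room temperature. Baseline read 20 s on FLIPR, then MIP-1α added (final 10 nM) and recorded 3 min. IC50 from concentration-dependent reduction of Fmax−Fmin.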

[3] = Mean residence time in monkeys; assay type: ADME, organism-based; conditions: simiiformes, in vivo
[4] = AUC in monkeys at a dose of […] mg/kg; assay type: ADME, organism-based, Plasma; conditions: simiiformes, in vivo, 1 mg/kg
[5] = (§2) Compound was evaluated for rises in intracellular [Ca2+] levels pre-incubation at 2.5 min in [Ca2+] Mobilization Assay; assay type: functional, cell-based
Summary of the method: (§3)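 Fluo4-loaded CCR5-transfected CHO cells on FLIPR. Baseline read 20 s, then compound added and monitored 2.5 min, then MIP-1α agonist (final 10 nM) added and fluorescence recorded 3 min. IC50 from inhibition of the MIP-1α-induced fluorescence rise.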

[6] = Mean residence time was determined; assay type: ADME, organism-based; conditions: in vivo
[7] = Oral bioavailability in rat; assay type: ADME, organism-based; conditions: in vivo
[8] = Oral bioavailability; assay type: ADME, organism-based; conditions: eutheria, in vivo
[9] = Cmax in rats at a dose of […] mg/kg; assay type: ADME, organism-based; conditions: rat, in vivo, 1 mg/kg
[10] = Cmax in monkeys at a dose of […] mg/kg; assay type: ADME, organism-based; conditions: simiiformes, in vivo, 1 mg/kg
[11] = Tmax in monkeys; assay type: ADME; conditions: simiiformes, in vivo
[12] = tested on: Rattus norvegicus; experiment: AUC in rats at a dose of […] mg/kg; assay type: ADME, organism-based, Plasma; conditions: in vivo, 1 mg/kg
[13] = Compound was evaluated for rises in intracellular [Ca2+] levels pre-incubation at 2 hr in [Ca2+] Mobilization Assay; assay type: functional, cell-based; summary of the method: as §1
[14] = Compound was evaluated for rises in intracellular [Ca2+] levels by using [Ca2+] sensitive Fluo4 dye in CCR5-transfected CHO cells; assay type: functional, cell-based; summary of the method: as §1
[15] = Mean residence time in rat; assay type: ADME, organism-based; conditions: in vivo
[16] = molecular target: CCR5 (Macaca fascicularis); experiment: Antagonistic activity against cynomolgus monkey C-C chemokine receptor type 5
[17] = Tmax in rats; assay type: ADME, organism-based; conditions: rat, in vivo
[18] = species: Homo sapiens; experiment: as §2; assay type: functional, organism-based; summary of the method: as §3
[19] = Mean residence time in rats; assay type: ADME, organism-based; conditions: rat, in vivo

T1 sequence (P51681 whole entry): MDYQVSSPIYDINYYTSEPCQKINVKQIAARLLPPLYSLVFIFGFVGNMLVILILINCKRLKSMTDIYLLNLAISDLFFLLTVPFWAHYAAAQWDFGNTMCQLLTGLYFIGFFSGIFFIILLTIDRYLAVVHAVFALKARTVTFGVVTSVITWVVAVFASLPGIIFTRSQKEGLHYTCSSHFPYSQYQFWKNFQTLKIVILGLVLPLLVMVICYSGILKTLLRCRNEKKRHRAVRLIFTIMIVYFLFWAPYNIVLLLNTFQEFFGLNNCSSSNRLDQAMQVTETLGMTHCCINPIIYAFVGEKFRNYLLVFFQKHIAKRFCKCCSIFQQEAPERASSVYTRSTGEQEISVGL

IC50 [1]: 102 nM
IC50 [2]: 2170 nM
Compound: Cc1cccc(C)c1C(=O)N1CCC(C)(N2CCC(Nc3cccc4ccn(C)c34)CC2)CC1

Compound: Cc1cccc(C)c1C(=O)N1CCC(C)(N2CCC(N(Cc3ccccc3)c3ccccc3)CC2)CC1
MRT [3]: 4.1 h
AUG [4]: 33 ng·h/mL
IC50 [5]: 200 nM
MRT [6]: 8.9 h
bioavailability [7]: 85%
bioavailability [8]: 4%
Cmax [9]: 90 ng/mL
Cmax [10]: 7 ng/mL
Tmax [11]: 30 min
AUG [12]: 569 ng·h/mL

Compound: CN(C)C(=O)c1ccccc1C(=O)N1CCC(C)(N2CCC(N(c3ccccc3)c3ccccc3)CC2)CC1
IC50 [1]: > 100 nM

IC50 [1]: 75 nM
Compound: Cc1cccc(C)c1C(=O)N1CCC(C)(N2CCC(N(Cc3ccccc3)Cc3ccccc3)CC2)CC1

Compound: Cc1cc[n+]([O-])c(C)c1C(=O)N1CCC(C)(N2CCC(N(Cc3ccccc3C#N)c3ccccc3)CC2)CC1
IC50 [1]: 80 nM
IC50 [2]: > 3000 nM

Compound: CC1(N2CCC(N(c3ccccc3)c3ccccc3)CC2)CCN(C(=O)C2CCCCC2)CC1
IC50 [1]: 408 nM
IC50 [2]: 580 nM

Compound: Cc1cc[n+]([O-])c(C)c1C(=O)N1CCC(C)(N2CCC(N(c3ccccc3)c3ccccc3)CC2)CC1
IC50 [5]: 33 nM
IC50 [13]: 16 nM
IC50 [1]: 3.3 nM
IC50 [2]: 16 nM

Compound: Cc1nc[n+]([O-])c(C)c1C(=O)N1CCC(C)(N2CCC(N(c3ccccc3)c3ccccc3)CC2)CC1
MRT [3]: 5.1 h
AUG [4]: 1550 ng·h/mL
MRT [6]: 6 h
bioavailability [7]: 94%
bioavailability [8]: 58%
Cmax [9]: 91 ng/mL
Cmax [10]: 91 ng/mL
AUG [12]: 1030 ng·h/mL

Compound: Cc1cc[n+]([O-])c(C)c1C(=O)N1CCC(N2CCC(N(c3ccccc3)c3ccccc3)CC2)CC1
IC50 [1]: 9 nM
IC50 [2]: 127 nM

Compound: COc1cccc(OC)c1C(=O)N1CCC(C)(N2CCC(N(c3ccccc3)c3ccccc3)CC2)CC1
IC50 [1]: 42 nM

Compound: Cc1ccnc(C)c1C(=O)N1CCC(C)(N2CCC(N(c3ccccc3)c3ccccc3)CC2)CC1
IC50 [5]: 114 nM

IC50 [1]: 0.8 nM
IC50 [2]: 27.3 nM
Compound: Cc1cccc(C)c1C(=O)N1CCC(C)(N2CCC(Nc3ccc(C(F)(F)F)cc3)CC2)CC1

Compound: Cc1ccccc1C(=O)N1CCC(C)(N2CCC(N(c3ccccc3)c3ccccc3)CC2)CC1
IC50 [1]: 7.8 nM
IC50 [2]: 67 nM

IC50 [1]: 460 nM
Compound: Cc1cccc(C)c1C(=O)N1CCC(C)(N2CCC(Nc3ccc(-c4ccccc4)cc3)CC2)CC1

Compound: CC1(N2CCC(N(c3ccccc3)c3ccccc3)CC2)CCN(C(=O)c2cccc3ccccc23)CC1
IC50 [5]: 610 nM
IC50 [13]: 29 nM
bioavailability [7]: 100%
IC50 [14]: 29.4 nM
Cmax [10]: 70 ng/mL
MRT [15]: 14.4 h
AUG [12]: 518 ng·h/mL

IC50 [1]: > 1000 nM
Compound: COc1cc(CN(c2ccccc2)C2CCN(C3(C)CCN(C(=O)c4c(C)cc[n+]([O-])c4C)CC3)CC2)cc(OC)c1OC

IC50 [1]: > 1000 nM
IC50 [2]: > 1000 nM
Compound: Cc1cccc(C)c1C(=O)N1CCC(C)(N2CCC(NCc3ccccc3)CC2)CC1

Compound: Cc1cccc(C)c1C(=O)N1CCC(C)(N2CCC(N(Cc3ccccc3)c3ccc(Br)cc3)CC2)CC1
IC50 [5]: 1450 nM
IC50 [13]: 28 nM
IC50 [1]: 2.3 nM
IC50 [2]: 15.6 nM

IC50 [1]: 91 nM
IC50 [2]: 1680 nM
Compound: Cc1cccc(C)c1C(=O)N1CCC(C)(N2CCC(Nc3ccc4ccn(C)c4c3)CC2)CC1

Compound: Cc1cc(C)c(S(=O)(=O)N2CCC(C)(N3CCC(N(c4ccccc4)c4ccccc4)CC3)CC2)c(C)c1
IC50 [1]: 41 nM

Compound: CC1(N2CCC(N(c3ccccc3)c3ccccc3)CC2)CCN(C(=O)c2c[nH]c3ccccc23)CC1
IC50 [1]: 48 nM
IC50 [2]: 283 nM

IC50 [16]: 7.9 nM
IC50 [5]: 125 nM
IC50 [13]: 24.6 nM
MRT [6]: 5.8 h
bioavailability [8]: 57%
Cmax [9]: 73 ng/mL
IC50 [1]: 2.8 nM
Tmax [17]: 30 min
IC50 [2]: 30 nM
AUG [12]: 513 ng·h/mL
Compound: Cc1nc(-c2ccncc2)nc(C)c1C(=O)N1CCC(C)(N2CCC(N(c3ccccc3)c3ccccc3)CC2)CC1

AUG [4]: 115 ng/mL/h
bioavailability [7]: 86%
bioavailability [8]: 0%
Cmax [10]: 12 ng/mL
Compound: Cc1nc(-c2ccccc2)nc(C)c1C(=O)N1CCC(C)(N2CCC(N(c3ccccc3)c3ccccc3)CC2)CC1

Compound: Cc1ncnc(C)c1C(=O)N1CCC(C)(N2CCC(N(c3ccccc3)c3ccccc3)CC2)CC1
IC50 [13]: 8 nM
IC50 [18]: 28 nM

IC50 [1]: 100 nM
Compound: Cc1cccc(C)c1C(=O)N1CCC(C)(N2CCC(Nc3ccccc3)CC2)CC1

Compound: Cc1cccc(C)c1C(=O)N1CCC(C)(N2CCC(N(c3ccccc3)c3ccccc3)CC2)CC1
IC50 [5]: 250 nM
bioavailability [7]: 62%
bioavailability [8]: 0%
Cmax [10]: 81 ng/mL
Tmax [17]: 30 min
MRT [19]: 6.9 h
AUG [12]: 664 ng·h/mL
